The target in assay [1] is T1, Protein cereblon/Histone-lysine N-methyltransferase EZH2 (Homo sapiens) (UniProt Q15910+Q96SW2). As to the kind of experiment: PROTAC activity at CRBN E3 ligase/EZH2 in PRC2 complex in human WSUDLCL2 cells assessed as effect on RbAp48 mRNA expression at 1 uM incubated for 48 hrs by RT-qPCR analysis. Type of assay: cell-based. An outline of the steps:
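WSU-DLCL-2 cells treated 48 h with 1 μM compound. Total RNA extracted with Trizol and reverse-transcribed. SYBR qPCR run as 95 °C 30 s, then 40 cycles of 95 °C 6 s and 60 °C 20 s. PRC2 subunit mRNA normalized to the DMSO-treated group; mean SD, t-test.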
For orientation: Real-time PCR tracks product formation cycle by cycle.

Assay [2] addresses T1, Protein cereblon/Histone-lysine N-methyltransferase EZH2 (Homo sapiens). Nature of the assay: PROTAC activity at CRBN E3 ligase/EZH2 in PRC2 complex in human SU-DHL-6 cells assessed as induction of EED degradation by measuring reduction in EED protein level at 1 uM incubated for 48 hrs by Western blot analysis. Type of assay: cell-based. An outline of the steps: (§1)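 Cells cultured in DMEM or RPMI 1640 with 10% FBS and 1% penicillin-streptomycin, 37 °C, 5% CO2; exposed to 1 μM compound for 48 h. Lysates run on SDS-PAGE and transferred to nitrocellulose. Blocked 2 h in 5% skim milk, primary antibody overnight at 4 °C, then secondary antibody. Chemiluminescent detection of PRC2 subunits and H3K27me3.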
A general note: Immunoblotting shows a protein as a band on a membrane.

For another assay, the system named is NCI-H1299. Nature of the assay: Downregulation of CENPK mRNA expression in human NCI-H1299 cells at 10 uM incubated for 48 hrs by qRT-PCR analysis. The class given is functional, cell-based. In outline:
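Cells treated 48 h. Total RNA extracted with Trizol, reverse-transcribed, and SYBR RT-qPCR run: 95 °C 30 s, then 40 cycles of 95 °C 6 s and 60 °C 20 s. mRNA normalized to the DMSO-treated group. Mean SD of three independent experiments, t-test versus DMSO.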

For assay [3], the system named is WSUDLCL2. As to the kind of experiment: Inhibition of PRC2 in human WSUDLCL2 cells assessed as suppression H3K27 dimethylation incubated for 48 hrs by Western blot analysis. The class given is cell-based. An outline of the steps: (§2)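 Lysates run on SDS-PAGE and transferred to nitrocellulose. Membranes blocked with 5% skim milk for 2 h, primary antibody applied overnight at 4 °C, then secondary antibody and chemiluminescent detection of histone H3 methylation marks.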

Assay [4] concerns the target T1, Protein cereblon/Histone-lysine N-methyltransferase EZH2 (Homo sapiens). As to the kind of experiment: PROTAC activity at CRBN E3 ligase/EZH2 in PRC2 complex in human WSUDLCL2 cells assessed as downregulation of RbAp48 expression at 1 uM pretreated with MLN4924 for 4 hrs followed by compound addition and measured after 48 hrs by Western blot analysis. Type of assay: cell-based. In outline:
(§3)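 WSU-DLCL-2 cells pretreated 4 h with the named inhibitor, then compound added and incubated a further 48 h. EZH2, SUZ12, EED and RbAp48 measured by western blot (nitrocellulose transfer, skim-milk block, primary antibody overnight at 4 °C, chemiluminescent detection).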

Assay [5] concerns the target Histone-binding protein RBBP4 (Homo sapiens) (UniProt Q09028). Nature of the assay: Binding affinity to RbAp48 in human WSUDLCL2 cells assessed as thermal stability by measuring shift in temperature at 60 uM pretreated with proteasome inhibitor MG132 for 1 hr followed by compound addition incubated for 2 hrs by cellular thermal shift based Western blot analysis. The class given is cell-based. An outline of the steps: (§4)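 Cellular thermal shift: cells suspended at 1.5 × 10⁶/mL and pretreated with MG-132 (5 μM, 1 h), then given 60 μM compound for 2 h with a DMSO control. Cells were lysed in RIPA with cocktail for 1 h. Supernatant aliquots were heated 6 min at 45, 48, 51, 54, 57 and 60 °C and centrifuged 15 min. Soluble protein was immunoblotted; bands quantified by densitometry; three independent experiments.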

For assay [6], the target named is T1, Protein cereblon/Histone-lysine N-methyltransferase EZH2 (Homo sapiens). Nature of the assay: PROTAC activity at CRBN E3 ligase/EZH2 in PRC2 complex in human SK-OV-3 cells assessed as induction of SUZ12 degradation by measuring reduction in SUZ12 protein level at 1 uM incubated for 48 hrs by Western blot analysis. The class given is cell-based. An outline of the steps:
as §1

For assay [7] the target is unchanged. Nature of the assay: PROTAC activity at CRBN E3 ligase/EZH2 in PRC2 complex in human LNCaP cells assessed as induction of EZH2 degradation by measuring reduction in EZH2 protein level at 1 uM incubated for 48 hrs by Western blot analysis. The class given is cell-based. An outline of the steps:
(§5)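 Cancer cell lines exposed to 1 μM compound for 48 h. Lysates immunoblotted (SDS-PAGE, nitrocellulose, 5% milk block, primary antibody overnight at 4 °C) for EZH2, SUZ12, EED, RbAp48 and H3K27me3. Bands quantified by densitometry and normalized to GAPDH.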

For assay [8] the target is unchanged. As to the kind of experiment: PROTAC activity at CRBN E3 ligase/EZH2 in PRC2 complex in human LNCaP cells assessed as induction of EED degradation by measuring reduction in EED protein level at 1 uM incubated for 48 hrs by Western blot analysis. The class given is cell-based. In outline:
as §5

Assay [9] has the same target. As to the kind of experiment: PROTAC activity at CRBN E3 ligase/EZH2 in PRC2 complex in human SU-DHL-6 cells assessed as induction of RbAp48 degradation by measuring reduction in RbAp48 protein level at 1 uM incubated for 48 hrs by Western blot analysis. Type of assay: cell-based. An outline of the steps:
as §1

The target is the same in assay [10]. Nature of the assay: PROTAC activity at CRBN E3 ligase/EZH2 in PRC2 complex in human A2780 cells assessed as reduction in H3K27me3 level at 1 uM incubated for 48 hrs by Western blot analysis. The class given is cell-based. An outline of the steps:
as §5

Assay [11] shares this target. As to the kind of experiment: PROTAC activity at CRBN E3 ligase/EZH2 in PRC2 complex in human WSUDLCL2 cells assessed as downregulation of RbAp48 expression at 1 uM pretreated with EED226 for 4 hrs followed by compound addition and measured after 48 hrs by Western blot analysis. Type of assay: cell-based. In outline: as §3
Assay [12] has the same target. As to the kind of experiment: PROTAC activity at CRBN E3 ligase/EZH2 in PRC2 complex in human WSUDLCL2 cells assessed as induction of EED degradation at 1 uM measured up to 2 hrs by Western blot analysis. Type of assay: cell-based. As to conditions: time hrs <=2.
The target is the same in assay [13]. Nature of the assay: PROTAC activity at CRBN E3 ligase/EZH2 in PRC2 complex in human WSUDLCL2 cells assessed as induction of EZH2 degradation at 10 uM incubated for 48 hrs by Western blot analysis. The class given is cell-based.
For assay [14] the target is unchanged. As to the kind of experiment: PROTAC activity at CRBN E3 ligase/EZH2 in PRC2 complex in human WSUDLCL2 cells assessed as induction of SUZ12 degradation at 10 uM incubated for 48 hrs by Western blot analysis. The class given is cell-based.
Assay [15] addresses Polycomb protein SUZ12 (Homo sapiens) (UniProt Q15022). Nature of the assay: Binding affinity to SUZ12 in human WSUDLCL2 cells assessed as thermal stability by measuring shift in temperature at 60 uM pretreated with proteasome inhibitor MG132 for 1 hr followed by compound addition incubated for 2 hrs by cellular thermal shift based Western blot analysis. Type of assay: cell-based. In outline:
as §4

In assay [16] the test system is WSUDLCL2. Nature of the assay: Inhibition of PRC2 in human WSUDLCL2 cells assessed as suppression H3K27 trimethylation incubated for 48 hrs by Western blot analysis. Type of assay: cell-based. An outline of the steps: as §2
The target of assay [17] is T1, Protein cereblon/Histone-lysine N-methyltransferase EZH2 (Homo sapiens). Nature of the assay: PROTAC activity at CRBN E3 ligase/EZH2 in PRC2 complex in human WSUDLCL2 cells assessed as induction of RbAp48 degradation at 1 uM measured up to 2 hrs by Western blot analysis. The settings on record: time hrs <=2. Type of assay: cell-based.
Assay [18] has the same target. Nature of the assay: PROTAC activity at CRBN E3 ligase/EZH2 in PRC2 complex in human WSUDLCL2 cells assessed as downregulation of EZH2 expression at 1 uM pretreated with lenalidomide for 4 hrs followed by compound addition and measured after 48 hrs by Western blot analysis. The class given is cell-based. An outline of the steps:
as §3

Active and inactive are the calls of the source. No cut-off for these calls is given here.

T1 sequence (Q15910 whole entry, looked up): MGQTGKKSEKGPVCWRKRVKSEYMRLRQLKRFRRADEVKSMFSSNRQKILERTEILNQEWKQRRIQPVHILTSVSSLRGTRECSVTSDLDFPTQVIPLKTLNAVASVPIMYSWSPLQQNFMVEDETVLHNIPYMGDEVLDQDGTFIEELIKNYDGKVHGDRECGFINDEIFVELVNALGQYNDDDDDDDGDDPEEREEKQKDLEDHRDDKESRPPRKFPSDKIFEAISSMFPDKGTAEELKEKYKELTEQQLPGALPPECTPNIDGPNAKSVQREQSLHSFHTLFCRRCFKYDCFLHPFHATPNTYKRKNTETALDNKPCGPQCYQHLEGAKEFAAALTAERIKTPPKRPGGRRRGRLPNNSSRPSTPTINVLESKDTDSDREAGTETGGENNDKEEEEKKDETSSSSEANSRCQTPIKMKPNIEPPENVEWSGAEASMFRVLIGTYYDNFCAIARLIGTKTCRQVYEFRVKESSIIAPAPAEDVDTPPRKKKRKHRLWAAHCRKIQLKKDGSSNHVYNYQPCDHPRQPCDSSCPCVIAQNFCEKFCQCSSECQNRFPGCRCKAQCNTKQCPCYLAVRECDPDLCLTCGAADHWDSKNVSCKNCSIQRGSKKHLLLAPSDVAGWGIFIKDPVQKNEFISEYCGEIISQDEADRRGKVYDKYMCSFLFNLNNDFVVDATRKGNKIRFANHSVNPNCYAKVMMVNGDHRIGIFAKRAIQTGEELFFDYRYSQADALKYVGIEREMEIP
T1 sequence (Q96SW2 whole entry, looked up): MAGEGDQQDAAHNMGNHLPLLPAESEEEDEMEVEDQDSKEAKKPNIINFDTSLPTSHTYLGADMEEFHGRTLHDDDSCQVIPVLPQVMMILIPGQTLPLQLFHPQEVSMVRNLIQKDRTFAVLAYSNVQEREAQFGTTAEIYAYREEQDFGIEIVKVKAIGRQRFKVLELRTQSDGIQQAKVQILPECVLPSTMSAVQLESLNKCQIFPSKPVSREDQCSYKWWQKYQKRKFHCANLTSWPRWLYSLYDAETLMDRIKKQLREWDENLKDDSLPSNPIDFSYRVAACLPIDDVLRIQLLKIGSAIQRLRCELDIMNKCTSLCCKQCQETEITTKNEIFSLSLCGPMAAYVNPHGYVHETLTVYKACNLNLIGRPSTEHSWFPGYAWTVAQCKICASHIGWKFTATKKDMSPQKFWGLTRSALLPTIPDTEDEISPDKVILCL
Chain of Polycomb protein SUZ12 (Homo sapiens) (Q15022 whole entry): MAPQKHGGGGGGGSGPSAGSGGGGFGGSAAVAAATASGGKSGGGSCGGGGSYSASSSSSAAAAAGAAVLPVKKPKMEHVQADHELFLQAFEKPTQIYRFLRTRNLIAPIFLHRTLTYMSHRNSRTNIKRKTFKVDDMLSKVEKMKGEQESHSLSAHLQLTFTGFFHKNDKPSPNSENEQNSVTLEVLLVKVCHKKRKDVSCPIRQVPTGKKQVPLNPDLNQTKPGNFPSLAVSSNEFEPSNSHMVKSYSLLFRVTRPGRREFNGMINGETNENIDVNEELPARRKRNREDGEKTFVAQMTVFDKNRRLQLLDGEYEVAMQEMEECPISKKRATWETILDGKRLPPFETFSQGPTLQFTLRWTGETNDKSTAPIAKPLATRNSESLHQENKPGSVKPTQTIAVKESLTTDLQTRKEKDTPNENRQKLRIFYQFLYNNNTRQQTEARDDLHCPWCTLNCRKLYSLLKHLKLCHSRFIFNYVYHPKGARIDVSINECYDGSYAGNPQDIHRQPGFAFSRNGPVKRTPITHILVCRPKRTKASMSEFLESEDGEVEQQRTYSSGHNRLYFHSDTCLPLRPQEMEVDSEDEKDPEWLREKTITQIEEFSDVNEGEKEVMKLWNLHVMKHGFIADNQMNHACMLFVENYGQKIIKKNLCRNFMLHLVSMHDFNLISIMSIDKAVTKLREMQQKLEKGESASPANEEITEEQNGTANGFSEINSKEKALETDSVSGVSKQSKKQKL
Chain of Histone-binding protein RBBP4 (Homo sapiens) (Q09028 whole entry): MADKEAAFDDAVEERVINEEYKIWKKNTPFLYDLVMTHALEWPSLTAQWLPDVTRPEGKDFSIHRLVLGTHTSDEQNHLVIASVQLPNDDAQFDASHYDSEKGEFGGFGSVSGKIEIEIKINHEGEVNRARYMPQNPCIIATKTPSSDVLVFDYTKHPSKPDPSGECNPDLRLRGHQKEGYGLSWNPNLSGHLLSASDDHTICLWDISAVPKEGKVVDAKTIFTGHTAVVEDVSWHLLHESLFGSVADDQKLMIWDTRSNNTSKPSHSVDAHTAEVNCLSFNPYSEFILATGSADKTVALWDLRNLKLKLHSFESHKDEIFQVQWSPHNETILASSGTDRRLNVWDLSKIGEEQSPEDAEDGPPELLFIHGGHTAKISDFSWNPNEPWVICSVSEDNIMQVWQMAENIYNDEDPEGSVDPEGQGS

Consider `CCN(c1cc(-c2ccc(CN3CCN(CCCCCCCOc4cccc5c4C(=O)N(C4CCC(=O)NC4=O)C5=O)CC3)cc2)cc(C(=O)NCc2c(C)cc(C)[nH]c2=O)c1C)C1CCOCC1` (centres undefined), for which the outcome in assay [1], in assay [4], in [5], in [12], in assay [13] and in assay [14] was inactive. For the same compound, the result in assay [15], in [17] and in [18] was inactive. Besides, the outcome (in [2]; with NCI-H1299; in assay [6]; in assay [7]; in assay [8]; in assay [9]) was Active. Besides, the result in assay [10] and in assay [11] was Active. Further, the inhibition result with WSUDLCL2 [3] and in the assay on WSUDLCL2 [16] was “Dose-Dependent Effect” each time.

These data come from ChEMBL document CHEMBL5038571, “Design and Synthesis of EZH2-Based PROTACs to Degrade the PRC2 Complex for Targeting the Noncatalytic Activity of EZH2” (J Med Chem, 2021).
